# Experimental data from the M2OR odorant receptor database.
# What was measured:
# Settings in all cases: stereoisomer not certain
# OR10H4 (Homo sapiens) = target: T1, OR10H4 (Homo sapiens) (UniProt Q8NGA5)
# T1 sequence (whole entry): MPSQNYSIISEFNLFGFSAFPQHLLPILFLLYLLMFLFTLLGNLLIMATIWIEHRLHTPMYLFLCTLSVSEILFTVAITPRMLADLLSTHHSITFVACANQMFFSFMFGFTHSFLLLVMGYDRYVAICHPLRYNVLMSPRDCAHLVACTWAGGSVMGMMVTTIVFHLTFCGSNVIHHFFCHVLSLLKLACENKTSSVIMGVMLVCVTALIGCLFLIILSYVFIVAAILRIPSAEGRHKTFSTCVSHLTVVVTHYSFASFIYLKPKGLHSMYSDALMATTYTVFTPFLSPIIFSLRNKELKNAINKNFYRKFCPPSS
# Summary of the method: (§1)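 Transient luciferase assays in mammalian cell lines were common, though methods varied by source. The values come from published papers and their supplementary material, with extra details from the original authors when needed. Responsive refers to a measured signal the original authors judged statistically different from baseline, and non-responsive (inactive) to the remainder.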
# OR10H5 (Homo sapiens) = target: T2, OR10H5 (Homo sapiens) (UniProt Q8NGA6)
# T2 sequence (whole entry): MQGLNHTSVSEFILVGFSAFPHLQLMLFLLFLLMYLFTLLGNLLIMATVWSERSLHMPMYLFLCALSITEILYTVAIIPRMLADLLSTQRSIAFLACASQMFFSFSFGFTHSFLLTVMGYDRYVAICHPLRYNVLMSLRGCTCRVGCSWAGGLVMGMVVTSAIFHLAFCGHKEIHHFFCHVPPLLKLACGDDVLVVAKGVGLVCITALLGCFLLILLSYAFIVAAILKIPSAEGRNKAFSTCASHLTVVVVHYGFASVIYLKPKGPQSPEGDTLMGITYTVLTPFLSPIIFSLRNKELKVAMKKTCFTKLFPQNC
# Summary of the method: as §1
# OR10J1 (Homo sapiens) = target: T3, OR10J1 (Homo sapiens) (UniProt P30954)
# T3 sequence (whole entry): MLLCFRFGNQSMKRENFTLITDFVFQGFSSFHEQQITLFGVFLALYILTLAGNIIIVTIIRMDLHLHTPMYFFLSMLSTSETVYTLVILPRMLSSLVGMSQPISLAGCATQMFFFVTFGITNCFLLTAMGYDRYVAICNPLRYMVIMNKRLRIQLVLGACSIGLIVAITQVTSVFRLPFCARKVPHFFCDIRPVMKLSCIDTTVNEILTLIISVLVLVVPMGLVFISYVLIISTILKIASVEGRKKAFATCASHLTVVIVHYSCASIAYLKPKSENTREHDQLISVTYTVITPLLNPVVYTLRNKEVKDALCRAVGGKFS
# Summary of the method: as §1
# OR10J3 (Homo sapiens) = target: T4, OR10J3 (Homo sapiens) (UniProt Q5JRS4)
# T4 sequence (whole entry): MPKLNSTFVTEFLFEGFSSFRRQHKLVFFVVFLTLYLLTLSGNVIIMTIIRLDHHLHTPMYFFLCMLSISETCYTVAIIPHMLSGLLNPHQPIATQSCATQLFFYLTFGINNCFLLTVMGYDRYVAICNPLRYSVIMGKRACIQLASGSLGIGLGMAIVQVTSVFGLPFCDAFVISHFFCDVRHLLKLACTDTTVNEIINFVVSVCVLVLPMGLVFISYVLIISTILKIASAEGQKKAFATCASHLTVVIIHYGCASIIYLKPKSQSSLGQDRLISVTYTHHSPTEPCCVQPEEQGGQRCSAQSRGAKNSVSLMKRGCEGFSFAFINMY
# Summary of the method: as §1
# OR10J5 (Homo sapiens) = target: T5, OR10J5 (Homo sapiens) (UniProt Q8NHC4)
# T5 sequence (whole entry): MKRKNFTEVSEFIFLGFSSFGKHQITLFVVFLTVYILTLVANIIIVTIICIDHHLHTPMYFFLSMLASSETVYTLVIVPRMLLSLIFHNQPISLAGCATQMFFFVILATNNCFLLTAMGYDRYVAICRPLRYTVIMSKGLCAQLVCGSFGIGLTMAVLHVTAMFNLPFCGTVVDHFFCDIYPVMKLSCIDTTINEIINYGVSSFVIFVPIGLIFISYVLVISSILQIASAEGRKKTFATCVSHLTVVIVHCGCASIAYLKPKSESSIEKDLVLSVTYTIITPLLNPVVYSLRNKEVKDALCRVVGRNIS
# Summary of the method: as §1
# OR10K1 (Homo sapiens) = target: T6, OR10K1 (Homo sapiens) (UniProt Q8NGX5)
# T6 sequence (whole entry): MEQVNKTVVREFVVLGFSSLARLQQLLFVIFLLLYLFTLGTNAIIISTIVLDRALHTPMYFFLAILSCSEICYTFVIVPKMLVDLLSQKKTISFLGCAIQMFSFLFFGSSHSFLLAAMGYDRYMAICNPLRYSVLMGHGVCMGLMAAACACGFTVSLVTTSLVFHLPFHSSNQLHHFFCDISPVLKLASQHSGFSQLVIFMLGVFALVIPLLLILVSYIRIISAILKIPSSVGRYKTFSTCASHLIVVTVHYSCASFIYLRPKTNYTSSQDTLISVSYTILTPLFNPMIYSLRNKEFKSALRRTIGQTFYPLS
# Summary of the method: as §1
# OR10K2 (Homo sapiens) = target: T7, OR10K2 (Homo sapiens) (UniProt Q6IF99)
# T7 sequence (whole entry): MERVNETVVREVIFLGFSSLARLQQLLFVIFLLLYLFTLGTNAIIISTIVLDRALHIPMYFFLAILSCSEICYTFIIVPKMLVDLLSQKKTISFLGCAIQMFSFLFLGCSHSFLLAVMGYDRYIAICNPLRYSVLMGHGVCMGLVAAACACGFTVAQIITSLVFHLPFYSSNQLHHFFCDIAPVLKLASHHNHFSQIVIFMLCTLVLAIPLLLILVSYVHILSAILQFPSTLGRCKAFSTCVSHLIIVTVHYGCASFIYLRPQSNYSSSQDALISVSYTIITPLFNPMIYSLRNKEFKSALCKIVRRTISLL
# Summary of the method: as §1
# OR10P1 (Homo sapiens) = target: T8, OR10P1 (Homo sapiens) (UniProt Q8NGE3)
# T8 sequence (whole entry): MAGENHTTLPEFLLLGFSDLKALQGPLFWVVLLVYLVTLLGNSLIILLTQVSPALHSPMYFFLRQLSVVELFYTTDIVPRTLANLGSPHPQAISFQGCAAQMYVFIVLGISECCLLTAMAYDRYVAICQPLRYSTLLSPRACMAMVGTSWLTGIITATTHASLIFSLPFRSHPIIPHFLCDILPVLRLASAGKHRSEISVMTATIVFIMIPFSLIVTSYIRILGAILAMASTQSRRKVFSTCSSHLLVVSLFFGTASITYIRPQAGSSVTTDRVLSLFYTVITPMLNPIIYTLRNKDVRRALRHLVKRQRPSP
# Summary of the method: as §1
# OR10Q1 (Homo sapiens) = target: T9, OR10Q1 (Homo sapiens) (UniProt Q8NGQ4)
# T9 sequence (whole entry): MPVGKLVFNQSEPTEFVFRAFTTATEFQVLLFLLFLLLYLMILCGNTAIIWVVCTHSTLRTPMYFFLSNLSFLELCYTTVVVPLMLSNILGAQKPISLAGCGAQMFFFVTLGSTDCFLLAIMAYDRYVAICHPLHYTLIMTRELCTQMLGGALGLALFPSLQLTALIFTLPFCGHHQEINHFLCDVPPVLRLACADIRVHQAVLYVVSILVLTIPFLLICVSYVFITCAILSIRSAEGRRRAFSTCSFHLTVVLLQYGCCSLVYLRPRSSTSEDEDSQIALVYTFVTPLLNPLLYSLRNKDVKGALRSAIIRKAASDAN
# Summary of the method: as §1
structure (smiles),measurement,setting,value
CCCCC(S)C(C)CO (centres undefined),odorant receptor agonist call,OR10H4 (Homo sapiens),inactive
same,odorant receptor agonist call,OR10H5 (Homo sapiens),inactive
same,odorant receptor agonist call,OR10J1 (Homo sapiens),inactive
same,odorant receptor agonist call,OR10J3 (Homo sapiens),inactive
same,odorant receptor agonist call,OR10J5 (Homo sapiens),active
same,odorant receptor agonist call,OR10K1 (Homo sapiens),inactive
same,odorant receptor agonist call,OR10K2 (Homo sapiens),inactive
same,odorant receptor agonist call,OR10P1 (Homo sapiens),inactive
same,odorant receptor agonist call,OR10Q1 (Homo sapiens),inactive
